OX1R antag-1 – antagonists of human orexin 1 receptor (OX1R); inhibition, % at 6.6 µM; hit rate 1.8% among 330,000; Orexin/Hypocretin receptor type 1 (Homo sapiens), O43613; OX1R-expressing cells, FRET antagonist read-out; AID 485270, 2010; in the data active = inhibition mostly above about 38%, no sharp cut-off; inactive = mostly below about 40%
OX1R antag-2 – OX1R (HCRTR1) antagonists, primary screen, fluorescence, CHO/OX1R cells, Fluo-8 calcium, orexin A; Orexin/Hypocretin receptor type 1 (Homo sapiens), O43613; Fluo-8 calcium fluorescence; inhibition, % at 5 µM; hit rate 0.43% among 330,000; AID 434989, 2010;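 active = inhibition above its plate's threshold, mean inhibition of all tested compounds on the plate plus 3 SD, cut at about 37% in these data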
TAAR1 ag – human TAAR1 agonists, primary screen, Fluo-8 calcium fluorescence, CHO RD-HGA16 cells. vehicle wells 0%, saturating PEA agonist 100%. hit rate 0.99% among 360,000. activation, % at 3 µM. Trace amine-associated receptor 1 (Homo sapiens), Q96RJ0;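 active = activation above the mean activation of all test compounds in the run plus 3 SD, cut at about 38% in these data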
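Test system: RD-HGA16 (CHO) cells co-expressing Gα16 and hTAAR1; dosing: one-point dosing at 3 µM (nominal); timing: 17-24 h seeding, 75 min 37 °C dye, 30 min RT; signal: kinetic Fluo-8 calcium fluorescence; read-out basis: % activation relative to PEA EC100 response; controls: DMSO and PEA EC100; replicates: n 1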
CHO parental Ca – ATP-evoked calcium signal inhibitors, parental CHO, primary screen, counter-screen for OX1R antagonist project, cell-based, fluorescence, Fluo-8 calcium dye. inhibition, % at 5.6 µM. parental CHO-K1, ATP-induced calcium, Fluo-8 fluorescence. AID 463079, 2010. hit rate 0.63% among 330,000;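 active = inhibition above that plate's mean sample inhibition plus 3 SD, cut at about 26% in these data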
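Test system: untransfected parental CHO cell line. Compound: one dose, 5.6 µM nominal. Detection: intracellular calcium via Fluo-8 no-wash fluorescent dye. Measure: % inhibition. Benchmarks: ATP-challenged DMSO wells low, unchallenged DMSO wells high.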
TAAR1 antagonist – human TAAR1 antagonists, primary screen, Fluo-8 calcium fluorescence, CHO RD-HGA16 cells; Trace amine-associated receptor 1 (Homo sapiens), Q96RJ0; hit rate 1.5% among 360,000; antagonist; inhibition, % at 3 µM;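 active = inhibition above a per-plate cutoff, the mean inhibition of test compounds on that plate plus 3 SD, cut at about 49% in these data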
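Test system – hTAAR1-expressing CHO RD-HGA16 cells, Gα16-coupled · Reagent – β-PEA at EC80 concentration, post-compound challenge · Compound dosing – 3 µM, single point · Timing – 140 s kinetic read after compound, 140 s after agonist · Detection – Fluo-8 intracellular calcium dye fluorescence, real-time kinetic reads · Control set – DMSO and EC80 PEA controls · Repeats – n of 1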
GPR7 antag – GPR7 receptor antagonists, primary screen, cell-based, fluorescence, single concentration; Neuropeptides B/W receptor type 1 (Homo sapiens), P48145; GPR7-expressing cells, fluorescence antagonist assay; inhibition, % at 4.4 µM; hit rate 1.1% among 290,000; AID 1861, 2009; in the data active = inhibition above about 16%, passing the limit was not always enough;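 note: cells stimulated with the agonist NPW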
Target sequence (P48145 whole entry, looked up): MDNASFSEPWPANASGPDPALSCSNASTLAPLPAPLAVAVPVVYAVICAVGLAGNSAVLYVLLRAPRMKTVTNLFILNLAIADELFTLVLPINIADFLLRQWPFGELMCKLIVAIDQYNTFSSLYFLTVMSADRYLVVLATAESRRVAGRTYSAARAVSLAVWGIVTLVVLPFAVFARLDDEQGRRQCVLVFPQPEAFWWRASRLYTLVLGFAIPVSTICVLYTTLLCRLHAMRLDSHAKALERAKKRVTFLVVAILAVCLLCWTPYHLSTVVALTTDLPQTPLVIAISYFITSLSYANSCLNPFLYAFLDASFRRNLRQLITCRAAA
Each line names hits and unclear results; the compound was inactive in the other large screens. Shown are actives, neighbours in structure and some others; about 4.6% of the full set was active somewhere.

CCN(CC)c1ccc(/C=C/C(=O)c2ccc(Br)cc2)cc1	OX1R antag-2 99.2, TAAR1 ag 137.8, CHO parental Ca 90.5, TAAR1 antagonist 80.7
C=CC[C@@H](CC(=O)N(CCO)Cc1ccccc1)C(=O)NC[C@@H](OC(=O)[C@@H](CC=C)Cc1ccc(F)cc1)c1ccccc1	TAAR1 antagonist 68.5 (no result: GPR7 antag)
COc1ccc(-c2cc3c(c4c2ccn4C)C2CCC3C2)cc1OC (stereo unspecified)	none (no result: OX1R antag-1, OX1R antag-2, CHO parental Ca, GPR7 antag)
CCN(C1CCCCC1)S(=O)(=O)c1ccc(S(=O)(=O)NCCc2ccncc2)cc1	none
COc1cc(NC(=O)c2nccn2C)cc(C(=O)Nc2cccc(C(F)(F)F)c2)c1	none (no result: GPR7 antag)
COc1cccc(CNC(=O)c2ccc(S(=O)(=O)N3CCCCC3)cc2)c1	TAAR1 antagonist 51 (no result: OX1R antag-1, OX1R antag-2, CHO parental Ca, GPR7 antag)
CC(=O)Nc1ccc(S(=O)(=O)N(Cc2cccnc2)Cc2cc3ccccc3[nH]c2=O)cc1	TAAR1 antagonist 61
CC12CCC(=O)N1C(C(=O)Nc1ccc(F)cc1)CS2 (stereo unspecified)	none
O=C(CCNC(=O)c1ccc(Br)cc1)NNC(=O)c1ccccc1	TAAR1 ag 40.4 (no result: GPR7 antag)
CN(Cc1cccc2cnccc12)C(=O)CCc1nnc(CCc2ccccc2)o1	none
COc1cccc(-c2nc3nc(C)cc(C)n3c2NC2CCCC2)c1	none (no result: OX1R antag-1, OX1R antag-2, CHO parental Ca, GPR7 antag)
CCOc1ccc(NC(=O)CN(C)C(=O)c2cn(-c3ccc(C)cc3)nc2-c2cccc(OC)c2)cc1OCC	TAAR1 antagonist 64 (no result: OX1R antag-1, OX1R antag-2, CHO parental Ca, GPR7 antag)
O=C(Nc1ccc(Br)cc1)c1cccc(S(=O)(=O)Nc2cnc3ccccc3c2)c1	CHO parental Ca 42
C[C@H](CCC(=O)OCc1cn(CC(=O)c2ccc(O)cc2)nn1)C1CC[C@H]2[C@@H]3CC[C@@H]4C[C@H](O)CC[C@]4(C)[C@H]3C[C@H](O)[C@]12C (stereo partly specified)	TAAR1 antagonist 53.5 (no result: OX1R antag-1, OX1R antag-2, CHO parental Ca, GPR7 antag)
CC1(C(=O)NS(=O)(=O)c2ccc(F)cc2F)CCN1C(=O)c1ccc(C2CCCCC2)cc1 (stereo unspecified)	none (no result: OX1R antag-1, OX1R antag-2, CHO parental Ca, GPR7 antag)
O=C(CCSCc1ccccc1F)NCCc1ccccc1	TAAR1 ag 39.0, TAAR1 antagonist 76.3
CN(C)/C=C/C(=C\C(=O)C(F)(F)F)Nc1ccc(C(F)(F)F)cc1	none
O=C1C2C3C=CC(C3)C2C(=O)N1CCc1ccccc1 (stereo unspecified)	none
CC1CN(Cc2cc(=O)n3ccsc3n2)CC(C)O1 (stereo unspecified)	TAAR1 ag 40.1
Cc1ccc(S(=O)(=O)Nc2ccncc2)c(C)c1	none
Cc1ccc(S(=O)(=O)CC(O)COc2ccc(C#N)cc2)cc1 (stereo unspecified)	none
COc1ccc(C(=O)N2CCC[C@H]2C(=O)N2CCC[C@@H]2C(=O)NCc2ccccc2)cc1F	none (no result: OX1R antag-1, OX1R antag-2, CHO parental Ca, GPR7 antag)
CC(=O)c1ccc(Cc2ccc(C(C)=O)s2)s1	none (no result: OX1R antag-1, OX1R antag-2, CHO parental Ca, GPR7 antag)
COc1cc(NS(=O)(=O)c2ccc(C)cc2C)cc(OC)c1OC	CHO parental Ca 51
OC(COC(c1ccccc1)c1ccccc1)CN1CCc2ccccc2C1 (stereo unspecified)	none
Cc1ccc(CNC(=O)CCC(=O)n2ncc3cc(C)ccc32)cc1	none
Cc1csc(NC(=O)C2CCCO2)n1 (stereo unspecified)	GPR7 antag 14.3
CCC(=O)N1CCc2cc(S(=O)(=O)NCCC(=O)N3CC=C(c4ccccc4)CC3)ccc21	OX1R antag-1 55
O=C(COc1ccccc1F)Nc1ccccc1C(=O)NC1CC1	TAAR1 antagonist 51.6 (no result: GPR7 antag)
O=C(O)c1[nH]c2ccc(Cl)cc2c1CC(=O)N1CCN(c2ccccc2)CC1	CHO parental Ca 43.7
CCC(C)NC(=O)COC(=O)c1cc([N+](=O)[O-])ccc1Sc1nc(C)cs1 (stereo unspecified)	OX1R antag-1 54
O=C(N[C@H](C(=O)N1CCC[C@H]1C(=O)NC1CCCC1)C1CCCCC1)c1cccs1	none (no result: OX1R antag-1, OX1R antag-2, CHO parental Ca, GPR7 antag)
Cc1ccccc1Nc1nc(N)nc(COC(=O)c2cccc(S(=O)(=O)NCc3ccccc3)c2)n1	TAAR1 antagonist 55
CCN1C(=O)[C@H]2[C@@H](c3ccc(-c4cccc(Cl)c4)cc3)N[C@@](C)(C(=O)OC)[C@H]2C1=O	none (no result: GPR7 antag)
N#Cc1cccc(OC(=O)C2CCN(C(=O)c3ccc(F)cc3)CC2)c1	none (no result: OX1R antag-1, OX1R antag-2, CHO parental Ca, GPR7 antag)
